Legend:
[1] = biological target: T1, Polyunsaturated fatty acid 5-lipoxygenase (Rattus norvegicus, UniProt P12527); experiment: In vitro inhibitory activity against RBL-1 5-LO; type: cell-based
T1 sequence (P12527 whole entry): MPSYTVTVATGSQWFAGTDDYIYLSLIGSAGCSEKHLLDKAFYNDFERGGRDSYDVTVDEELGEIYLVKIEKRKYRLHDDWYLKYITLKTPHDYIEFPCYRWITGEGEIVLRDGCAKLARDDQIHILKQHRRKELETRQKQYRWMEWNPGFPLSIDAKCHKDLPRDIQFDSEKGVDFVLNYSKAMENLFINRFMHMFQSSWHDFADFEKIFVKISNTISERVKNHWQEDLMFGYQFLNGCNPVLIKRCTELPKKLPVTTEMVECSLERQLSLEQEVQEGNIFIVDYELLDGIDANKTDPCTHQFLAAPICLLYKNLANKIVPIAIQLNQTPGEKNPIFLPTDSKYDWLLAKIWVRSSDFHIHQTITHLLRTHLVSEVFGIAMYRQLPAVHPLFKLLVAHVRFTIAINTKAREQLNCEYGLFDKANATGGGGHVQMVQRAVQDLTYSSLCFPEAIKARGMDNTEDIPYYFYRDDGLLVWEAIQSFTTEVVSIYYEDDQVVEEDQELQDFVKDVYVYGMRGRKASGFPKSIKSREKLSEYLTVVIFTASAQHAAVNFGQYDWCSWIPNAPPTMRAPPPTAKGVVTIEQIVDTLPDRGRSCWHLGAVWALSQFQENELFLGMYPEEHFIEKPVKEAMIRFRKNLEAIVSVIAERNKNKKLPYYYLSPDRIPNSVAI

[2] = biological target: T2, Polyunsaturated fatty acid 5-lipoxygenase (Rattus norvegicus) (UniProt P12527); experiment: Percent inhibition against RBL-1 5-LO in vitro at 10 uM; type: cell-based
T2 sequence (whole entry): T1 sequence (P12527 whole entry)
Summary of the method: (§1)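 200-μL incubations held the 20000g supernatant of 1.5 million homogenized RBL-1 cells plus compound. Radiolabeled arachidonic acid started the reaction; acidification and ether extraction ended it. Product was resolved by TLC and counted by liquid scintillation, in triplicate. Inhibition was taken from the ratio of product formed with and without inhibitor.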

[3] = biological target: T2, Polyunsaturated fatty acid 5-lipoxygenase (Rattus norvegicus); experiment: Percent inhibition against RBL-1 5-LO in vitro at 300 uM; type: cell-based
Summary of the method: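 20000g supernatant from 1.5 million homogenized RBL-1 cells, with test compound, in 200-μL incubations. Reactions were started with radiolabeled arachidonic acid and stopped by acidification and ether extraction. Products were separated from unconverted substrate by TLC and counted by liquid scintillation. Inhibition was taken from product formed with versus without inhibitor. Run in triplicate.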

[4] = biological target: T2, Polyunsaturated fatty acid 5-lipoxygenase (Rattus norvegicus); experiment: Percent inhibition against RBL-1 5-LO in vitro at 30 uM; type: cell-based; summary of the method: as §1
[5] = biological target: T2, Polyunsaturated fatty acid 5-lipoxygenase (Rattus norvegicus); experiment: Percent inhibition against RBL-1 5-LO in vitro at 100 uM; type: cell-based; summary of the method: as §1
[6] = biological target: T1, Polyunsaturated fatty acid 5-lipoxygenase; experiment: Compound was tested for its inhibition activity against 5-LO of the whole cell in vitro in rat.
[7] = biological target: Prostaglandin G/H synthase 1 (Ovis aries) (UniProt P05979); experiment: Compound was tested for the percent of inhibition against sheep seminal vesicle cyclooxygenase at 100 uM
[8] = biological target: T3, Polyunsaturated fatty acid lipoxygenase ALOX12 (Homo sapiens) (UniProt P18054); experiment: Compound was tested for the percent of inhibition against 12-LO at 10 uM; type: functional
T3 sequence (whole entry): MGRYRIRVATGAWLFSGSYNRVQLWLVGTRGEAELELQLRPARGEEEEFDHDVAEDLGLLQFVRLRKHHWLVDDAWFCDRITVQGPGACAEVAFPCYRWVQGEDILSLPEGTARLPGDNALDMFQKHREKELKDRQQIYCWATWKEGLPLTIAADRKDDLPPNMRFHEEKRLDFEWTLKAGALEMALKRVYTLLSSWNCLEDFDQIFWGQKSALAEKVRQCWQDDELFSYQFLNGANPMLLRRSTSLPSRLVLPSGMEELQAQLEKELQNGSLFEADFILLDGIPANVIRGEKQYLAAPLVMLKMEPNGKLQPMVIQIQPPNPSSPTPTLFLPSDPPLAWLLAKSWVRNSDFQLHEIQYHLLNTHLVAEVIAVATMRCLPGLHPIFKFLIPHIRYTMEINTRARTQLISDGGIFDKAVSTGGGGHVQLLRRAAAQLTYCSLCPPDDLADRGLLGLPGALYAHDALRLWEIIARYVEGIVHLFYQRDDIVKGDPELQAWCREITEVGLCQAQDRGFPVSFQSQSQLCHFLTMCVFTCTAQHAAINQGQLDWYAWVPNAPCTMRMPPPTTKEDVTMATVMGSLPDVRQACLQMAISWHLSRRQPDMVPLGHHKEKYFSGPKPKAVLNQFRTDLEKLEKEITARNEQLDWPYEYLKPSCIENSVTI
Summary of the method: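 The RBL-1 enzyme was replaced by human platelet 12-lipoxygenase, soybean 15-lipoxygenase or sheep seminal vesicle cyclooxygenase. Reactions were started with radiolabeled arachidonic acid and stopped by acidification and ether extraction. Products were separated by TLC and counted by liquid scintillation, in triplicate. Inhibition was taken from the ratio of product formed with and without inhibitor.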

[9] = tested on: Seed linoleate 15-lipoxygenase (Glycine max); experiment: Compound was tested for the percent of inhibition against soybean 15-LO (at 100 uM)
[10] = biological target: T1, Polyunsaturated fatty acid 5-lipoxygenase; experiment: Compound was tested for its inhibition activity against the 5-LO in isolated enzyme
Summary of the method: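 5-LO from the 20000g supernatant of 1.5 million homogenized RBL-1 cells, in 200-μL incubations across a range of compound concentrations. Reaction started with radiolabeled arachidonic acid and stopped by acidification and ether extraction. Products were separated from substrate by TLC and counted by liquid scintillation, in triplicate.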

[11] = biological target: T2, Polyunsaturated fatty acid 5-lipoxygenase (Rattus norvegicus); experiment: Compound was tested for the percent of inhibition against 5-LO at 10 uM; summary of the method: as §1

Chain of Prostaglandin G/H synthase 1 (Ovis aries) (P05979 whole entry, looked up): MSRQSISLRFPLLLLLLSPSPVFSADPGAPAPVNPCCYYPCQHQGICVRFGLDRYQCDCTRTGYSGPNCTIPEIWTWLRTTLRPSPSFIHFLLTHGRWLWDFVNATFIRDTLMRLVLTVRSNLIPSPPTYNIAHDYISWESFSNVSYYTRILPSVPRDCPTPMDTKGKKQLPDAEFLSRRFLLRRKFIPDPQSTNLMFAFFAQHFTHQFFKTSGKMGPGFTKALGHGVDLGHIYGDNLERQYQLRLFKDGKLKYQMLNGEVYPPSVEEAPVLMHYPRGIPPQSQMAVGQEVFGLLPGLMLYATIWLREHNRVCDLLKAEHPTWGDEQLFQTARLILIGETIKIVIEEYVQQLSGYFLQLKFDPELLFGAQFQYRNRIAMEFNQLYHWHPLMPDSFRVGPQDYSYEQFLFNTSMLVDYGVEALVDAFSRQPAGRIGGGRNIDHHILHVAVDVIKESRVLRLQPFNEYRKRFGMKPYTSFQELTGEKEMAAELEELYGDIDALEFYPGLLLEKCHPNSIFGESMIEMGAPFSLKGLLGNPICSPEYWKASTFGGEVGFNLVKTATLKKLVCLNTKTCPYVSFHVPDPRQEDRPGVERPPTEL

| IC50 [1] [µM] | Compound | other results |
| --- | --- | --- |
| 46 | O=C(C#Cc1ccccc1)NO | – |
| 61 | N#Cc1ccc(C(=O)NO)cc1 | – |
| 31 | O=C(/C=C\c1ccccc1)NO | – |
| 27 | O=C(Cc1cccc2ccccc12)NO | – |
| 27 | O=C(CCCc1ccccc1)NO [PHENYLBUTYRYLHYDROXAMIC ACID] | – |
| 7.1 | CCCCCCCCOc1ccc2cc(C(=O)NO)ccc2c1 | – |
| 110 | O=C(NO)c1ccccc1 [BENZOHYDROXAMATE] | – |
| 14 | O=C(NO)c1ccc2ccccc2c1 | – |
| 19 | O=C(Cc1ccc2ccccc2c1)NO | – |
| 27 | O=C(NO)c1ccc(C(F)(F)F)cc1 | – |
| 0.022 | Cc1cc(C)c(-c2ccc(/C=C/C(=O)N(C)O)cc2)c(C)c1 | – |
| 6.5 | CCCCCCCOc1ccc2cc(C(=O)NO)ccc2c1 | – |
| 0.12 | C/C(=C\C(=O)N(C)O)c1ccc2ccccc2c1 | – |
| 2.9 | CCCCC/C=C\CCOc1ccc2cc(C(=O)NO)ccc2c1 | – |
| 0.33 | O=C(NO)c1ccc(-c2ccc3ccccc3c2)cc1 | – |
| 190 | O=C(NO)c1ccc(O)cc1 | – |
| > 400 | Nc1ccc(C(=O)NO)cc1 | – |

Further lines, the molecule ahead of its results:

| Compound | IC50 [1] [µM] | other results |
| --- | --- | --- |
| CCCCCCCCCOc1ccc2cc(C(=O)NO)ccc2c1 | – | inhibition [2]: 33% |
| O=C(/C=C/c1ccc2ccccc2c1)N(O)C1CCCCC1 | 0.1 | – |
| O=C(/C=C/c1ccccc1)NO | 12 | – |
| CC(C)N(O)C(=O)/C=C/c1ccc2ccccc2c1 | 0.082 | – |
| NC(=O)c1ccc2ccccc2c1 | – | inhibition [3]: 9% |
| NNC(=O)c1ccc2ccccc2c1 | – | inhibition [3]: 6% |
| CN(O)S(=O)(=O)c1ccc2ccccc2c1 | – | inhibition [4]: 6% |
| O=C(NO)c1ccc([N+](=O)[O-])cc1 | 23 | – |
| CONC(=O)c1ccc2ccccc2c1 | – | inhibition [4]: 0% |
| O=C(CO)c1ccc2ccccc2c1 | – | inhibition [5]: 15% |
| O=C(NO)c1ccc(I)cc1 | 15 | – |
| O=C(NO)c1ccc(Br)cc1 | 14 | – |
| Cc1ccc(C(=O)NO)cc1 | 65 | – |
| O=C(Cc1ccccc1)NO [PHENYLACETOHYDROXAMIC ACID] | 300 | – |
| CCCCCCCCCCCCOc1ccc2cc(C(=O)NO)ccc2c1 | – | inhibition [2]: 11% |
| C/C(=C\c1ccc2ccccc2c1)C(=O)N(C)O | 0.47 | – |
| CN(O)C(=O)/C=C/c1ccc2ccccc2c1 | 0.1 | – |
| CN(O)C(=O)c1ccc2ccccc2c1 | 1.3 | – |
| O=S(=O)(NO)c1ccc2ccccc2c1 | – | inhibition [5]: 51% |
| O=C(NO)c1ccc(-c2ccccc2)cc1 | – | IC50 [6]: 3.3 µM; inhibition [7]: 50%; inhibition [8]: 86%; inhibition [9]: 30%; IC50 [10]: 4 µM; inhibition [11]: 86% |
| O=C(O)c1ccc2ccccc2c1 | – | inhibition [3]: 0% |
| O=C(/C=C/c1ccc2ccccc2c1)N(O)c1ccccc1 | 0.052 | – |
| Cc1cc(C)c(-c2ccc(C(=O)N(C)O)cc2)c(C)c1 | 0.064 | – |
| CO/C(=N\O)c1ccc2ccccc2c1 | – | inhibition [3]: 74% |
| O=C(NO)c1ccc(-c2cccc3ccccc23)cc1 | 0.18 | – |
| Cc1cc(C)c(-c2ccc(C(=O)NO)cc2)c(C)c1 | 0.29 | – |
| O=C(NO)c1cccc2ccccc12 | 43 | – |
| COc1ccc2cc(C(=O)NO)ccc2c1 | 8.2 | – |
| O=C(CCc1ccccc1)NO | 87 | – |

Source: ChEMBL document CHEMBL1123703, “Hydroxamic acid inhibitors of 5-lipoxygenase” (J Med Chem, 1987)
